The source made the active and inactive calls. The rule behind the calls is not given here.
Key:
MCF7 = assay: Cytotoxicity against human MCF7 cells after 48 hrs by MTT assay; format: cell-based; details: MCF7, 48 h
Outline: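 MCF7 human breast adenocarcinoma cells seeded at 5 × 10³ cells/well and preincubated 24 h at 37 °C, 5% CO₂. Compounds were added at various concentrations for 48 h at 37 °C. MTT solution (5 mg/mL stock) was added for 2 h, and formazan was dissolved in 10% SDS–0.01 N HCl. OD was read at 550/700 nm in triplicate wells, and IC₅₀ was taken from % living cells vs control.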

Aorta [1] = assay: Vasorelaxant activity in Wistar rat endothelium-intact thoracic aortic rings assessed as inhibition of phenylephrine-induced tissue contraction at 30 uM; format: functional, tissue-based
Outline: (§1)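 Thoracic aorta rings, 3 mm, in Krebs–Henseleit solution (95% O₂/5% CO₂, 37 °C), equilibrated 60 min at 1.0 g resting tension. Rings were contracted with 3 × 10⁻⁷ M phenylephrine. Endothelium was accepted if 10⁻⁵ M acetylcholine gave 80% relaxation. At the contraction plateau, samples were added at 1 × 10⁻⁶–3 × 10⁻⁵ M. Tension was recorded isometrically; data are mean ± SEM with ANOVA/Bonferroni.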

Plasmodium falciparum = assay: Antimalarial activity against chloroquine-sensitive Plasmodium falciparum 3D7 by giemsa stain
[2] = Selectivity index, ratio of IC50 for human MCF7 to IC50 for chloroquine-sensitive Plasmodium falciparum 3D7
[3] = Vasorelaxant activity in Wistar rat endothelium-intact thoracic aortic rings assessed as inhibition of phenylephrine-induced tissue contraction in presence of NO synthase-inhibitor L-NMMA; format: functional; details: Thoracic aorta
Aorta [4] = assay: Vasorelaxant activity in Wistar rat endothelium-intact thoracic aortic rings assessed as inhibition of phenylephrine-induced tissue contraction; format: functional, tissue-based; outline: as §1
Aorta [5] = assay: Vasorelaxant activity in Wistar rat endothelium-removed thoracic aortic rings assessed as inhibition of phenylephrine-induced tissue contraction; format: functional, tissue-based
Outline: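 Isolated thoracic aorta rings, 3 mm, in oxygenated Krebs–Henseleit solution at 37 °C, equilibrated 60 min under 1.0 g tension. Rings were precontracted with 3 × 10⁻⁷ M phenylephrine, and at the plateau samples were added at 1 × 10⁻⁶–3 × 10⁻⁵ M. Relaxation was recorded by force transducer; data are mean ± SEM.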

Structure (SMILES) | IC50 (MCF7) [µM] | Activity (Aorta [1]) | IC50 (Plasmodium falciparum) [µM] | Ratio IC50 [2] | Activity [3] | Activity (Aorta [4]) | Activity (Aorta [5])
Cc1cc2c3c(cc(C)n2C)cc(=O)cc3o1 | > 100 | inactive | 23.3 | > 4.2 | – | – | –
CCCCn1c(C)cc2cc(=O)cc3oc(C)cc1c23 | > 100 | inactive | 4.2 | > 23 | – | – | –
CC1=Cc2nc(C)cc3cc(OS(=O)(=O)C(F)(F)F)cc(c23)O1 | > 100 | – | 0.41 | > 244 | – | – | –
Cc1cc2c3c(cc(C)n2-c2ccccc2)cc(=O)cc3o1 | > 100 | inactive | 0.09 | > 1110 | – | – | –
CNC(=N)NCCC[C@H](N)C(=O)O | – | – | – | – | inactive | – | –
CC1=Cc2nc(C)cc3cccc(c23)O1 [7-DEHYDROXYCASSIARIN A] | > 100 | – | 5.4 | > 18 | – | – | –
CC(=O)Oc1cc2c3c(nc(C)cc3c1)C=C(C)O2 [ACETYLCASSIARIN A] | > 100 | – | 1.2 | > 83 | – | – | –
CC1=Cc2nc(C)cc3cc(OC(=O)c4ccccc4)cc(c23)O1 [BENZOYLCASSIARIN A] | > 100 | – | 1.2 | > 83 | – | – | –
CCCC(=O)Oc1cc2c3c(nc(C)cc3c1)C=C(C)O2 [BUTYROYLCASSIARIN A] | > 100 | Active | 4.1 | > 24 | – | – | –
CC1=Cc2nc(C)cc3cc(OCc4ccccc4)cc(c23)O1 [CASSIARIN A BENZYL ETHER] | 72.2 | – | 14.9 | 4.8 | – | – | –
CCCCOc1cc2c3c(nc(C)cc3c1)C=C(C)O2 [CASSIARIN A BUTYL ETHER] | 76.7 | – | 3 | > 26 | – | – | –
COc1cc2c3c(nc(C)cc3c1)C=C(C)O2 [CASSIARIN A METHYL ETHER] | 87.8 | Active | 3.6 | > 24 | – | Dose-dependent effect | inactive
CC1=Cc2nc(C)cc3cc(O)cc(c23)O1 [CASSIARIN A] | > 100 | Active | 0.023 | > 4350 | – | Dose-dependent effect | inactive
COC(=O)CCCn1c(C)cc2cc(=O)cc3oc(C)cc1c23 [CASSIARIN B] | > 100 | inactive | 22 | > 4.5 | – | – | –
CCN(CC)CCCC(C)Nc1ccnc2cc(Cl)ccc12 (configuration not stated) [CHLOROQUINE] | 36.1 | – | – | – | – | – | –

Source: ChEMBL document CHEMBL1153093, “Synthesis and structure-activity relationships of cassiarin A as potential antimalarials with vasorelaxant activity” (Bioorg Med Chem, 2009)
